Columns and labels:
Leishmania tropica [1] = assay: (§1) Antileishmanial activity against Leishmania tropica MHOM/MA/1988/LEM1314 promastigotes infected in Syrian hamster assessed as reduction in lesion thickness at 2 mg/kg administered intralesionally once daily on footpad for 3 weeks starting at week 7 post infection measured 1 week post last dose relative to control; type: functional, organism-based; set-up: scale not given: the % may be the effect or the level left
Method in brief: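 L. tropica stationary-phase promastigotes (3 × 10^7 in 50 μL PBS) injected into the left hind footpad. Treatment began at week 7 (+75% footpad thickness) and ran daily for 21 days, n = 10/group. Routes were 50 mg ointment on the lesion (cetyl alcohol/lanolin/petrolatum base), gavage in olive oil, or intralesional meglumine antimoniate 2 mg SbV/kg. Lesion thickness was measured weekly against base-only ointment; sacrifice was 1 week after the last dose.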

Leishmania tropica [2] = assay: as §1, with “parasite load in foodpad skin” for “lesion thickness”, “dose by qPCR analysis” for “dose”; type: functional, organism-based; set-up: scale not given: the % may be the effect or the level left
Method in brief: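 Hamsters were infected in the footpad and treated daily for 21 days from week 7 post-infection, n = 10/group, and sacrificed 1 week after the last dose. Footpad skin, liver and spleen DNA was assayed by L. tropica-specific TaqMan qPCR (chromosome 29 target), in triplicate with 50 ng DNA per 25 μL reaction. Load was interpolated from Ct on a calibration curve of promastigote DNA, relative to base-ointment controls.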

Meglumine antimoniate; Glucantime
Activity (Leishmania tropica [1]): 3.2%
Activity (Leishmania tropica [2]): 73%
